Myeloid diff 2: compounds promoting myeloid differentiation; calls only at 10 µM; 1% of 360,000 active; ER-HoxA9 myeloid progenitors, lysozyme-GFP differentiation, flow cytometry;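 active = normalized GFP-positive differentiation at or above the plate's own cutoff, the solvent-only control mean plus 3 SD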;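 also: cells exposed to compound for four days before flow analysis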
CSN inh: inhibitors of human CSN-mediated cullin deneddylation; AID 651999; inhibition, % at 12.5 µM; 0.38% of 360,000 active; Purified CSN, SCF-Nedd8-OG deneddylation, fluorescence polarization;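 active = pattern-corrected inhibition above about 35%, with an unprinted fluorescence ratio check between 0.5 and 1.5, limit read from the data, passing the limit was not always enough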;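 also: 0% = enzyme with substrate and 100% = substrate without enzyme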
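Assay system: HEK293T-derived human Csn5 enzyme; quantity: 0.24 nM enzyme; medium: Tris/NaCl/DTT buffer, pH 7.5; also added: substrate SCFSkp2-Nedd8OG, 10 nM; doses: 12.5 µM compound; schedule: 90 min reaction at room temperature; signal: FP; read-out: % inhibition of substrate cleavage by Csn5; benchmarks: substrate-only high control, full reaction low control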
HNF4A DNA FP: change in binding of human HNF4 alpha to DNA; HNF4a-FITC DNA binding, fluorescence polarization, 1 h; P41235; activity change, % at 10 µM; 0.3% of 360,000 active; AID 1224865; in the data active = activity change above about 30%, passing the limit was not always enough
Target sequence (P41235 whole entry, looked up): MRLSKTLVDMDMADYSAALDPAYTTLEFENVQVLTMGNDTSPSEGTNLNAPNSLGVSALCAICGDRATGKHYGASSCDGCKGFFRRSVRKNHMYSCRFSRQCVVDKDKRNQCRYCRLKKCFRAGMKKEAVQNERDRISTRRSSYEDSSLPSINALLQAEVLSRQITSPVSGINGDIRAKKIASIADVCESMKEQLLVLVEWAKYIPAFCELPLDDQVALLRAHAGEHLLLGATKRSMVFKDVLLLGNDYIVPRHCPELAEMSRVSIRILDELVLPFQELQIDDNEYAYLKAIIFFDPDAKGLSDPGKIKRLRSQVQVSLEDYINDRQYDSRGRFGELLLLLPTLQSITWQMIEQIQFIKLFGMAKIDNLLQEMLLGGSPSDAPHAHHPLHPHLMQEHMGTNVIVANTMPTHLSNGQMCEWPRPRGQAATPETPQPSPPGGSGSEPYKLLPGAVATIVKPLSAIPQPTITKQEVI
TPT1 inh: inhibitors of Candida albicans tRNA 2'-phosphotransferase TPT1 | 0.81% of 300,000 active | inhibition, % at 5 µM | recombinant caTPT1, FP RNA substrate dephosphorylation;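 active = inhibition above the mean of all tested compounds plus 3 SD, set per screening campaign, cut at about 24% in these data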;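 also: plate controls were DMSO alone for no effect and ferristatin control at 100 nM for full effect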
Rpn11 inh: Rpn11 (human) deubiquitinase inhibition | 0.59% of 360,000 active | human 26S proteasome, Ub4-pepOG fluorescence polarization; 20S core pre-blocked with epoxomicin | inhibition, % at 20 µM | O00487;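 active = inhibition at 20 µM, scaled to each plate's controls, above about 33%, limit read from the data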
Starred values were filed as active, the others as inactive; i = inactive; x = no result shown; + = active, no number; ! = a repeat was not active. The list is not random: actives were taken first. Their share in the collection is about 2.3%.

SMILES	Myeloid diff 2	CSN inh	HNF4A DNA FP	TPT1 inh	Rpn11 inh
CC1(C(=O)Nc2cccc(S(=O)(=O)N3CCOCC3)c2)Cc2ccccc2C(=O)O1 (stereo unspecified)	i	-1.4	1.0	-0.8	-1.1
COC(=O)c1ccc2nc(-c3ccc(Cl)cc3)c(Cc3ccsc3)n2c1	i	-0.4	3.4	x	x
Cc1ccc2c(C)c(C(=O)Nc3c(C)n(C)n(-c4ccccc4)c3=O)oc2c1	i	-1.9	0.9	-2.9	4.5
O=C(O)c1cccc(-n2cccc2/C=C2/NC(=O)N(c3cccc(Cl)c3)C2=O)c1	i	35.1*	-26.8	7.8	-0.9
CC(NC(=O)Nc1ccccc1O)(C(F)(F)F)C(F)(F)F	+	-1.8	0.0	7.8	0.1
COc1ccc(CN2C[C@@H](CO)O[C@@H](n3cnc4c(NCc5ccc(F)cc5)ncnc43)C2)cc1	i	1.4	-0.8	x	5.0
NS(=O)(=O)c1ccc(CCNC(=O)Cn2c(=O)c3cccn3c3cccnc32)cc1	i	-0.2	2.6	1.7	8.0
COc1cc(/C=C/C(=O)OCC(=O)N2CCCCCC2)cc(OC)c1OC	i	3.6	-1.9	x	-1.0
CC(=O)OCCN1c2ccccc2Sc2cnccc21	i	0.9	0.3	x	-2.6
Cc1ccccc1CNC(=O)c1csc([C@H]2C[C@H](O)[C@@H](CO)O2)n1	i	3.3	-0.7	x	-0.5
CCOc1ccccc1CN1CCN(C/C=C/c2ccc(OC)cc2)CC1CCO (stereo unspecified)	i	-5.3	2.9	-4.8	3.4
Cc1c(C(=O)NCc2ccc(C(C)C)cc2)sc(=O)n1Cc1ccc(S(=O)(=O)N(C)C)cc1	+	-7.1	-0.3	x	4.5
CN1CCN(NS(=O)(=O)c2ccc(Cl)cc2)CC1	i	-3.8	-2.0	-1.5	-3.8
O=C(Cc1ccc(F)cc1)N1CCN(c2ccc([N+](=O)[O-])cc2)CC1	+	0.9	3.1	x	4.3
CCN1CCN(c2ccc(S(=O)(=O)N3CCCCC3)cc2NC(=O)/C=C/c2cccc(OC)c2OC)CC1	+	3.3	4.4	3.7	2.5
COc1ccc(N(CC(=O)Nc2ccccc2OC)S(=O)(=O)c2ccc(NC(C)=O)cc2)cc1	+	-3.5	0.6	-2.8	-3.9
COc1ccc(N2CCN(Cc3nc4c(c(=O)[nH]c(=O)n4C)n3Cc3cccc(Cl)c3)CC2)cc1	+	3.2	-3.2	1.1	-0.1
COc1cccc2cc(-c3nc(-c4cccs4)cs3)c(=O)oc12	i	15.5	40.5*	1.0	x
COc1ccccc1Cc1c(-c2ccco2)nc2ccc(Br)cn12	i	23.5	0.2	x	3.6
COc1cc2oc(=O)cc(CN3CCCCC3)c2cc1Cl	i	2.1	-0.4	x	1.7
O=C(O)CCN1CCc2ccccc2C1c1ccncc1 (stereo unspecified)	i	-0.5	0.3	-1.5	1.6
O=C(CCCSc1ccccc1)Nc1nc(-c2ccco2)c(-c2ccco2)s1	i	42.6*	7.6	3.9	25.3
COc1ccccc1C(=O)Nc1ccc2c(c1)nc1n2CCN(C2CCCCC2)C1	+	7.8	8.4	7.2	19.8
CCCCCCN1C[C@H](n2cc(C3CC3)nn2)[C@@H](O)C[C@@H]1c1ccc(Cl)cc1	i	-1.2	0.2	x	-1.6
CC(C)C[C@@H]1CN(CCCC[C@H]2CNC(=O)C(=O)N2CCC2CCCCC2)C(=O)C(=O)N1Cc1ccccc1	i	-3.8	2.5	x	x
SMILES	Myeloid diff 2	CSN inh	HNF4A DNA FP	TPT1 inh	Rpn11 inh
COCCN1C(=O)Cc2c1nc(N)c1c(N)nc(N3CCN(c4ccc(F)cc4)CC3)c(C#N)c21	i	13.3	9.4	27.9*	24.0
Cc1ccc(NC(=O)CCc2nnc3ccc(NCc4ccco4)nn23)cc1F	+	2.9	-2.1	4.6	5.9
CCOc1ccc(S(=O)(=O)N2CCC(C(=O)Nc3ccc(C)c(S(=O)(=O)N4CCOCC4)c3)CC2)cc1	+	-5.0	0.0	x	4.9
COc1ccc(Br)cc1CNC(=O)CCCc1cn(C)c2ccccc12	+	-5.3	5.8	0.2	-1.1
O=C(N/N=C/c1sc(N2CCCCC2)nc1-c1cccs1)C1CC1	i	4.4	10.9	-1.3	23.0
Cc1sc2nc(C3CC3)nc(SCC(=O)N3c4ccccc4CC3C)c2c1C (stereo unspecified)	+	-2.4	-0.2	1.5	1.6
Nc1ccc2c3c(cccc13)-c1ccccc1-2	+	-73.9	-105.4	x	-138.1
COc1ccc(N2CCN(C(=O)COC(=O)c3ccco3)CC2)cc1	+	-2.7	6.2	0.8	-1.3
CN(C)c1ccc(/C=C/c2ccncc2)cc1	+	6.0	15.7	x	17.1
Cc1cc(/C=N/n2cnnc2)c(C)n1-c1ccc(OCc2ccc(Cl)cc2Cl)cc1	i	2.0	-0.2	-2.7	-0.1
O=C(CCc1nnc2ccc(NCc3ccco3)nn12)N1CCCCC1	+	1.3	1.1	3.7	-1.8
N#C/C(=C(/O)c1ccccc1F)c1nc2cc(C(F)(F)F)ccc2s1	i	9.2	15.1	-3.7	33.0*
COc1ccc(N2CCN(C(=O)COC(=O)/C=C/c3ccc(C(F)(F)F)cc3)CC2)cc1	+	-5.6	4.2	2.1	-4.6
CCCOc1nnnn1-c1ccccc1	i	3.4	-1.6	-1.6	-0.5
Cc1cc(S(=O)(=O)NC[C@H]2O[C@@H](n3cnc4c(N)ncnc43)[C@H](O)[C@@H]2O)c(C)s1	i	0.9	1.9	x	-2.6
Nc1ccc2c(c1)OC1(CCCC1)O2	i	-4.0	0.5	7.7	4.4
Cn1c(N)c(C(=O)CSc2nnc(-c3c[nH]c4ccccc34)n2C2CC2)c(=O)[nH]c1=O	i	35.3*	-1.8	x	-2.7
O=C(Nn1cnnc1)c1cc2c(s1)CCCC2	i	-0.6	-2.1	2.2	-0.3
COc1ccc(N2CCN(C3CCCN(Cc4ccc(F)cc4Cl)C3)CC2)cc1 (stereo unspecified)	+	-2.3	-1.2	-4.7	-1.1
Cc1cccc(NC(=O)CS(=O)(=O)c2cn(C)c3ccccc23)c1C	+	-3.5	3.2	2.2	2.5
c1ccc(-n2cc(CN3CCCC3)c(-c3ccc4c(c3)OCO4)n2)cc1	i	-8.3	-3.0	-0.1	6.1
CCN(CC)c1ccc(/C=N/N2C(=O)c3ccccc3C2=O)cc1	i	0.3	-1.4	-0.7	-8.5
FC(F)(F)c1cc(C(F)(F)F)n2nc(-c3sccc3-n3cccc3)cc2n1	+	-0.5	-1.2	-4.3	-0.6
Cn1cc(S(=O)(=O)NC[C@H]2O[C@@H](n3cnc4c(N)ncnc43)[C@H](O)[C@@H]2O)cn1	+	2.5	-1.8	x	-12.6
CN(C)c1ccc(NC(=O)c2cccc([N+](=O)[O-])c2)c2ccccc12	+	0.1	3.1	-0.8	22.0

Compound activity from PubChem.
